Tests used:
[1] = target: T1, Serine/threonine-protein kinase BRSK2 (Homo sapiens) (UniProt Q8IWQ3); assay: Inhibition of human recombinant BRSK2 at 40 nM in presence of ATP by radiometric assay relative to control
T1 sequence (whole entry): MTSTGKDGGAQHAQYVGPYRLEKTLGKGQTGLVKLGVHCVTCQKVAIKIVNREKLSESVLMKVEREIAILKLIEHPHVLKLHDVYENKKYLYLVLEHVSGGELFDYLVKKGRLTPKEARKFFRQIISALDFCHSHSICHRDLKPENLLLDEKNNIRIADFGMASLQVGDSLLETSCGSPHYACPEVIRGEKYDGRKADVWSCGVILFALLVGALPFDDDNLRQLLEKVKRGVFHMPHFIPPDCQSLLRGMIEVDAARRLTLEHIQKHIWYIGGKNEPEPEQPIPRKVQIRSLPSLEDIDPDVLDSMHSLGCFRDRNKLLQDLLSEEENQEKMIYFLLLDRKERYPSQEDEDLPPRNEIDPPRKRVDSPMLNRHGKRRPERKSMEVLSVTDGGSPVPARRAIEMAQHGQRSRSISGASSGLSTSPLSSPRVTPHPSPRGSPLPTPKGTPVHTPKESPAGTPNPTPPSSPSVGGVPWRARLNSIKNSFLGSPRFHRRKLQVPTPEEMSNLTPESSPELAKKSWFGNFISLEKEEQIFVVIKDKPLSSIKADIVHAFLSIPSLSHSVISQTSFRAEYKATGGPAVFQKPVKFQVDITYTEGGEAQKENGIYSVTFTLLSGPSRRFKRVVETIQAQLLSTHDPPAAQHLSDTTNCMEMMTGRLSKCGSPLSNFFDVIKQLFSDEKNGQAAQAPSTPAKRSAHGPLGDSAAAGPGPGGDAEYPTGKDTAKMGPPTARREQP
In short: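 Recombinant human kinase panel (327 kinases) run as radiometric activity assays, each kinase in duplicate at one compound concentration. Activity remaining expressed relative to vehicle control; percent inhibition taken as 100% minus % activity remaining.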

[2] = target: Serine/threonine-protein kinase ATR (Homo sapiens) (UniProt Q13535); assay: Inhibition of human recombinant ATR at 40 nM in presence of ATP by radiometric assay relative to control
Chain of Serine/threonine-protein kinase ATR (Homo sapiens) (Q13535 whole entry, looked up): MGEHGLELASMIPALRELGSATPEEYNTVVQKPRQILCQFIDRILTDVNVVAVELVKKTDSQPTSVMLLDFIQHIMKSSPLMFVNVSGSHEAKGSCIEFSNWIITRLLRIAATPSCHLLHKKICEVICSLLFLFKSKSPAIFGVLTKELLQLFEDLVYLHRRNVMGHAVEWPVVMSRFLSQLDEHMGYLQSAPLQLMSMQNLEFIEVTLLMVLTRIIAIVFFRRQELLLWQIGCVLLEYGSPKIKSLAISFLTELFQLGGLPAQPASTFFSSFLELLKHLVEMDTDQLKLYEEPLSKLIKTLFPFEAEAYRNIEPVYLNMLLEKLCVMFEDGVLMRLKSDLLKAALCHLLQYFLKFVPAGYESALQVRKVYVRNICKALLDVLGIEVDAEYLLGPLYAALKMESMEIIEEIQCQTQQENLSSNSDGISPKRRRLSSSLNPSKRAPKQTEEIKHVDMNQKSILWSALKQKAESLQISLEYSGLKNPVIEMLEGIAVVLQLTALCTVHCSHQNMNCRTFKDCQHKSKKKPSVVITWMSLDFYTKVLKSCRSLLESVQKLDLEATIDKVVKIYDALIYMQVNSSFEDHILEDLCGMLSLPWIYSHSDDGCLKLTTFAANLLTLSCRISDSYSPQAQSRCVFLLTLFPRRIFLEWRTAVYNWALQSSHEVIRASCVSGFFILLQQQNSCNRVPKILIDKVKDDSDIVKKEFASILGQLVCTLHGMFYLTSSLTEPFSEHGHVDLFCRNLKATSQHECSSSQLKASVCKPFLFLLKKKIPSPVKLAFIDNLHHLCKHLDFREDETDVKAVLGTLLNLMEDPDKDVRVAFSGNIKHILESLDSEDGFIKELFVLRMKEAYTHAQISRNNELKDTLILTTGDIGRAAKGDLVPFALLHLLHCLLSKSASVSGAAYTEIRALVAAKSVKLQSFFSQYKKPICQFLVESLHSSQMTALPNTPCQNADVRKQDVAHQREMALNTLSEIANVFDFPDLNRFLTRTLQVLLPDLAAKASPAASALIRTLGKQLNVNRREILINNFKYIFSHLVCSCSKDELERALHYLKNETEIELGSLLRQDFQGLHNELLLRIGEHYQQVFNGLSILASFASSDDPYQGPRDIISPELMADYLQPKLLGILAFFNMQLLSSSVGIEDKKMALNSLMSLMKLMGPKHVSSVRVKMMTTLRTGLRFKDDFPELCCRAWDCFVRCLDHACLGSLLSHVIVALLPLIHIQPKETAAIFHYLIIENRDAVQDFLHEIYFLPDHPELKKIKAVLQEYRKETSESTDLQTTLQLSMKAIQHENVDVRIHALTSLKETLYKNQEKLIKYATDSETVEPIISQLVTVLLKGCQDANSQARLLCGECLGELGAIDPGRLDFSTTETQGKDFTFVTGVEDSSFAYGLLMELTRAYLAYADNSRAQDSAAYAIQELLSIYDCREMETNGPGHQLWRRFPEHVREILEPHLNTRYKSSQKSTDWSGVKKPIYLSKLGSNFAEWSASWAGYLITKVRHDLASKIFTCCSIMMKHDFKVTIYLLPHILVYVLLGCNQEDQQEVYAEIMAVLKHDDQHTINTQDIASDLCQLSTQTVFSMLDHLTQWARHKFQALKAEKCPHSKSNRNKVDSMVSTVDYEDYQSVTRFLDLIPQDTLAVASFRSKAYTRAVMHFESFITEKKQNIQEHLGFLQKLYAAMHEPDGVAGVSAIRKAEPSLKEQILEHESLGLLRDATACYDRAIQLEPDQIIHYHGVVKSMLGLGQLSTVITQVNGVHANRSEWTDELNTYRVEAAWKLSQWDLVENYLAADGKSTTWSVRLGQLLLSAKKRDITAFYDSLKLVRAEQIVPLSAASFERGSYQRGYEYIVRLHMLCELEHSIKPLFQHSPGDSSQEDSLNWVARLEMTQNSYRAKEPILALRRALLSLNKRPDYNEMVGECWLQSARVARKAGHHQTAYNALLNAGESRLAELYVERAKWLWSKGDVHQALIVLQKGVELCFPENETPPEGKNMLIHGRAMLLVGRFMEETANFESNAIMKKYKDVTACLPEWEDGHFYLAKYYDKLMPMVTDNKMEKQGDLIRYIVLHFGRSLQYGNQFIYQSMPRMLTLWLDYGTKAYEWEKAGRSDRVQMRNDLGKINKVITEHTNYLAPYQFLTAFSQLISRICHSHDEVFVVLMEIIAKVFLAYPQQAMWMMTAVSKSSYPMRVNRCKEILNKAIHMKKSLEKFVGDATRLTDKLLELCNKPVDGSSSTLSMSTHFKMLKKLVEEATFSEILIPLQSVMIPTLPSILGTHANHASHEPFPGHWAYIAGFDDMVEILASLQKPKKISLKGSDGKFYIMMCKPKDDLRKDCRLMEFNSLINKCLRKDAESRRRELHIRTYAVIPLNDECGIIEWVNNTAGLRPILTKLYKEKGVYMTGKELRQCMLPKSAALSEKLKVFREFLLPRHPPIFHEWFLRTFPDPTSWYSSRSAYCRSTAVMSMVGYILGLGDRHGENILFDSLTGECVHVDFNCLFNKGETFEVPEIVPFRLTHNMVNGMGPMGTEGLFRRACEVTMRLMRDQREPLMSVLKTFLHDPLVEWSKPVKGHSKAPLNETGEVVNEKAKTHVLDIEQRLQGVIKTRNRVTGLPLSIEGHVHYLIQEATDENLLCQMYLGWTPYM
In short: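 Panel of 327 recombinant human kinases, each assayed in vitro by radiometric activity assay in duplicate at a single inhibitor concentration per compound, chosen with reference to its ULK1 inhibition. Activity remaining was expressed as percent of vehicle control, and percent inhibition was calculated as 100 minus percent activity remaining.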

[3] = target: T2, TGF-beta receptor type-1 (Homo sapiens) (UniProt P36897); assay: Inhibition of human recombinant TGFbR1 at 500 nM related to control ULK1
T2 sequence (whole entry): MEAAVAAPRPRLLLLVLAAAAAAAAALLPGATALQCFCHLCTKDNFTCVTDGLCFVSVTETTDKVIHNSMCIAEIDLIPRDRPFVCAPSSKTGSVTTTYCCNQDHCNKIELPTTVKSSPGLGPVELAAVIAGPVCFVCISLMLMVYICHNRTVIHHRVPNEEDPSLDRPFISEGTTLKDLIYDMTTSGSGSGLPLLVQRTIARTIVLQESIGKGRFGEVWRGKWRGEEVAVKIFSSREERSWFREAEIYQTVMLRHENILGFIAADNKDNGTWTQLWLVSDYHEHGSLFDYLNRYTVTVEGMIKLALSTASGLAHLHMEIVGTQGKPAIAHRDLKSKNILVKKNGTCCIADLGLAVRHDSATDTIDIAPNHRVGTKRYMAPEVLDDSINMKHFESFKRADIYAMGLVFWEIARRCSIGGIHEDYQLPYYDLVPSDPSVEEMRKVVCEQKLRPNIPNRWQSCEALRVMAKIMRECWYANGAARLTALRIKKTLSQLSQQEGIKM

[4] = target: Platelet-derived growth factor receptor beta (Homo sapiens) (UniProt P09619); assay: Inhibition of human recombinant PDGFRb at 500 nM related to control ULK1
Chain of Platelet-derived growth factor receptor beta (Homo sapiens) (P09619 whole entry): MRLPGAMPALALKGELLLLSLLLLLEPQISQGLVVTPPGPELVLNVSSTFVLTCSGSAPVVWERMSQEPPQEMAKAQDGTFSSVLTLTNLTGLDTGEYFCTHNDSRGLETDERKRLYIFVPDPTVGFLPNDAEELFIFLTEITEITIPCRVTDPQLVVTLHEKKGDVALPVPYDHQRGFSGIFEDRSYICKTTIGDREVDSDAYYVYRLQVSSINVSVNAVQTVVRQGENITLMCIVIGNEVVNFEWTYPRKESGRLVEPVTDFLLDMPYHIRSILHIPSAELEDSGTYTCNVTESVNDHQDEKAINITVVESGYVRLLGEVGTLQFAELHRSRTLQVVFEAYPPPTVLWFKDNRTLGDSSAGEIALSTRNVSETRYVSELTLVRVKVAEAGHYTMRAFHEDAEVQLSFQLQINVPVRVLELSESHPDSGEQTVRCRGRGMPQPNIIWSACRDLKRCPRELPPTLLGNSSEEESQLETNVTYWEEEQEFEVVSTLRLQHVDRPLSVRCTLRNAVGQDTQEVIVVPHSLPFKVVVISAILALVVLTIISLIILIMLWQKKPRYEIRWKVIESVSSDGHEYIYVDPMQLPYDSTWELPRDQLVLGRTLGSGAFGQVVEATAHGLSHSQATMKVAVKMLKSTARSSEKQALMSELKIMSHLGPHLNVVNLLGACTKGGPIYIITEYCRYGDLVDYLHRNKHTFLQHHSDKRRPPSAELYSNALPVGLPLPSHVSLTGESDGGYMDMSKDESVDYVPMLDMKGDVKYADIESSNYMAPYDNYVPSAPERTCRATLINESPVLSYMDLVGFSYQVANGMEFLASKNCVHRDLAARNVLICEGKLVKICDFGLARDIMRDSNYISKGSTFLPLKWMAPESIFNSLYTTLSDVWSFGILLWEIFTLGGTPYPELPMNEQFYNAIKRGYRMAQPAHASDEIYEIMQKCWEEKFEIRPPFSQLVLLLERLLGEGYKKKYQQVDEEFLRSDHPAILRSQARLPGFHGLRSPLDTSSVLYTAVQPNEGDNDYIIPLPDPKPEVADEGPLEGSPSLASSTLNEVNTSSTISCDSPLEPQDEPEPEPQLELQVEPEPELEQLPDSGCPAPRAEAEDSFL

[5] = target: Mitogen-activated protein kinase 14 (Homo sapiens) (UniProt Q16539); assay: Inhibition of human recombinant p38alpha at 500 nM related to control ULK1
Chain of Mitogen-activated protein kinase 14 (Homo sapiens) (Q16539 whole entry): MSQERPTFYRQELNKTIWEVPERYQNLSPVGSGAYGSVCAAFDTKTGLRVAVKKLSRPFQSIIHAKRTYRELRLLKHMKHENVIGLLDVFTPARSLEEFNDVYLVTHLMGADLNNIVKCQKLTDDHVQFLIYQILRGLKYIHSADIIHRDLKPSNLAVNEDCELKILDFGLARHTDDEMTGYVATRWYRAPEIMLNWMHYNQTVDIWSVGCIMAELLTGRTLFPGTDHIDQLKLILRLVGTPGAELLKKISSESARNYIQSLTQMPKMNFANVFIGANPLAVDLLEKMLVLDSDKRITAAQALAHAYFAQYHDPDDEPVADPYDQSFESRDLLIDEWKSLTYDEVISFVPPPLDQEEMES

[6] = target: MAP kinase-interacting serine/threonine-protein kinase 2 (Homo sapiens, UniProt Q9HBH9); assay: Inhibition of human recombinant MNK2 at 500 nM related to control ULK1
Chain of MAP kinase-interacting serine/threonine-protein kinase 2 (Q9HBH9 whole entry, looked up): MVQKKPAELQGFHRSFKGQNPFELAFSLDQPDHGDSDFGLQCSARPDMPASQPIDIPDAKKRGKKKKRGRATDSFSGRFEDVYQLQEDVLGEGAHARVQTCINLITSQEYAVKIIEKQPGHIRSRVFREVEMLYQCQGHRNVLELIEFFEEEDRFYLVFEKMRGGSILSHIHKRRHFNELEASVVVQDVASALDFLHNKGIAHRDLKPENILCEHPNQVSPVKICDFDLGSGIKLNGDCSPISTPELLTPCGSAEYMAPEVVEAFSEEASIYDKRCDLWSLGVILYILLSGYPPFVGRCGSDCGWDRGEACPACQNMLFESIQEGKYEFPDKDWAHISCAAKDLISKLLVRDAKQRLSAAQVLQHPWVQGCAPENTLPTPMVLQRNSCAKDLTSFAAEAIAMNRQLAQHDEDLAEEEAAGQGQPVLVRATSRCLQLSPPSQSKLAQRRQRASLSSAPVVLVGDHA

[7] = target: Cyclin-dependent kinase 6 (Homo sapiens) (UniProt Q00534); assay: Inhibition of human recombinant CDK6 at 500 nM in presence of ATP by radiometric assay relative to control
Chain of Cyclin-dependent kinase 6 (Homo sapiens) (Q00534 whole entry): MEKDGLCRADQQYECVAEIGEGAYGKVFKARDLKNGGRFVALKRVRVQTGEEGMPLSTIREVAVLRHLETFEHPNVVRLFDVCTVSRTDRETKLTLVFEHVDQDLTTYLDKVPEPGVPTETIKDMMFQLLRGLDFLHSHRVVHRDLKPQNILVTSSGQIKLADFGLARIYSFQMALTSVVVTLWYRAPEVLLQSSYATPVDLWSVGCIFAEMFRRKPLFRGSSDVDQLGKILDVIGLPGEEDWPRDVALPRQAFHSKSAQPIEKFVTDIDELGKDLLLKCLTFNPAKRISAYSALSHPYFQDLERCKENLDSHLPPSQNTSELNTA

[8] = target: T3, Serine/threonine-protein kinase Sgk3 (Homo sapiens) (UniProt Q96BR1); assay: Inhibition of human recombinant SGK3 at 15 nM in presence of ATP by radiometric assay relative to control
T3 sequence (whole entry): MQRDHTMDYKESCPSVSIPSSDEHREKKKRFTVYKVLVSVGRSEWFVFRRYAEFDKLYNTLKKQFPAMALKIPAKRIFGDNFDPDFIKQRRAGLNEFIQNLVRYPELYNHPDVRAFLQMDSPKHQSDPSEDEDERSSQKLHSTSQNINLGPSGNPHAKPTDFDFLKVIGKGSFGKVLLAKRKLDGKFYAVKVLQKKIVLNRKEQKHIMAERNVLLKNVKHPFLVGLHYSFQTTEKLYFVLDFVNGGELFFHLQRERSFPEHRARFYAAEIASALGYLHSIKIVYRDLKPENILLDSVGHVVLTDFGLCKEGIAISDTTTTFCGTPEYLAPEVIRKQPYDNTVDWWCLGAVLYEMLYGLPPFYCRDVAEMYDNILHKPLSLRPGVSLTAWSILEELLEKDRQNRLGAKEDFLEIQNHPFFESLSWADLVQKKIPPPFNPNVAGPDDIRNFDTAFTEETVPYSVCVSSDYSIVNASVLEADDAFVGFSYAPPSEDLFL

O=C(N[C@@H](C1CC1)C(F)(F)F)c1cc(-c2cnn3cc(-c4ccc(F)cc4)cnc23)cs1
inhibition [1]: 0%
inhibition [2]: 0%

CNC(=O)c1ccccc1Oc1nc(Nc2cc(OC)c(OC)c(OC)c2)ncc1Br
fold change (FC) [3]: 0
fold change (FC) [4]: 0
fold change (FC) [5]: 0.07
fold change (FC) [6]: 0.03
inhibition [7]: 0%

CC(C)[C@H](NC(=O)c1cc(-c2cnn3cc(-c4ccc(OCCN5CCCCC5)cc4)cnc23)cs1)C(F)(F)F
inhibition [8]: 4%

Reference: ChEMBL document CHEMBL5653631, “A Potent and Selective ULK1 Inhibitor Suppresses Autophagy and Sensitizes Cancer Cells to Nutrient Stress” (iScience, 2018)
